In ChEMBL document CHEMBL5321217, “Identification of pyrrolo[3',4':3,4]cyclohepta[1,2-d][1,2]oxazoles as promising new candidates for the treatment of lymphomas” (Eur J Med Chem, 2023):
Calls of active or inactive are those of the source. The calls are words filed in the database; no cut-off is given here.

Experiments:
Tubulin (Homo sapiens) [1] = molecular target: T1, Tubulin (Homo sapiens) (UniProt P68371+Q9H4B7+P0DPH7+P68366+Q13509+Q71U36+P04350+Q3ZCM7+P07437+P68363+Q9BQE3+Q6PEY2+Q13885+Q9BVA1+Q9BUF5); test: Inhibition of [3H]colchicine binding to tubulin (unknown origin) at 5 uM relative to control; type: protein-complex assay
Procedure, shortened: (§1)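 Colchicine-site competition: 0.5 μM tubulin with 5.0 μM [3H]colchicine and inhibitor at 5.0 μM, or 25 μM where stated.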

Tubulin = test: Inhibition of tubulin assembly (unknown origin); type: protein-complex assay, Homo sapiens
A549 = test: Induction of cell cycle arrest in human A549 cells assessed as accumulation of cells at G2/M phase at 5 uM incubated for 24 hrs by PI staining based flow cytometry analysis; type: functional
Procedure, shortened: (§2)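 Seeding in 6-well plates, 2 mL medium: A549 5×10^4, CCRF-CEM 2.5×10^5, VL51 2.0×10^5. 24 h treatment, A549 detached with trypsin-EDTA. Cells fixed in 70% ice-cold ethanol, PI-labelled, analysed by flow cytometry. Mean of two independent experiments.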

[2] = Cytotoxicity against PHA-induced human PBL cells assessed as inhibition of cell growth measured after 72 hrs by MTT assay; type: toxicity, cell-based; conditions: PHA-induced human peripheral blood lymphocytes (PBL)
[3] = Cytotoxicity against resting human PBL cells assessed as inhibition of cell growth measured after 72 hrs by MTT assay; type: toxicity, cell-based; conditions: resting human peripheral blood lymphocytes (PBL)
VL51 [4] = test: Induction of mitochondrial membrane potential depolarization in human VL51 cells at 0.5 to 1 uM measured after 24 hrs by JC-1 fluorescent dye based flow cytometry analysis; type: functional, cell-based; conditions: dose 0.5-1 µM
Procedure, shortened: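 VL51 cells treated 24 h at 0.5 and 1.0 μM, labelled with JC-1, analysed by flow cytometry in FL1 and FL2 channels.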

VL51 [5] = test: Induction of cell cycle arrest in human VL51 cells assessed as accumulation of cells at G2/M phase at 5 uM incubated for 24 hrs by PI staining based flow cytometry analysis; type: functional; procedure, shortened: as §2
Tubulin (Homo sapiens) [6] = molecular target: T1, Tubulin (Homo sapiens); test: Inhibition of [3H]colchicine binding to tubulin (unknown origin) at 25 uM relative to control; type: protein-complex assay; procedure, shortened: as §1
VL51 [7] = test: Induction of cell cycle arrest in human VL51 cells assessed as increase in mitotic cells at 0.5 to 1 uM incubated for 24 hrs by PI staining based flow cytometry analysis; type: functional; conditions: dose 0.5-1 µM
CCRF-CEM = test: Induction of cell cycle arrest in human CCRF-CEM cells assessed as accumulation of cells at G2/M phase at 10 uM incubated for 24 hrs by PI staining based flow cytometry analysis; type: functional; procedure, shortened: as §2

| SMILES | inhibition (Tubulin (Homo sapiens) [1]) [%] | IC50 (Tubulin) [µM] | Activity (A549) | IC50 at 72 h [2] [µM] | IC50 at 72 h [3] [µM] | Activity (VL51 [4]) | Activity (VL51 [5]) | inhibition (Tubulin (Homo sapiens) [6]) [%] | Activity (VL51 [7]) | Activity (CCRF-CEM) |
| --- | --- | --- | --- | --- | --- | --- | --- | --- | --- | --- |
| COc1ccc(Cn2cc3c(c2-c2ccc(OC)cc2)CCCc2cnoc2-3)cc1 | 7.7 | 4.6 |  |  |  |  |  |  |  |  |
| COc1ccc(Cn2cc3c(c2-c2ccccc2)CCCc2cnoc2-3)cc1 | 1.8 | 1.1 | Active | > 10 | > 10 | inactive | Active | 19 | inactive | Active |
